UCH37 DUB inh – inhibitors of human UCH37 deubiquitinase, primary screen, biochemical, Ub-AMC cleavage, fluorescence; Ubiquitin carboxyl-terminal hydrolase isozyme L5 (Homo sapiens), Q9Y5K5; purified proteasome/UCH37; inhibition, % (no concentration beside the values); actives 0.33% (n = 330,000);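 active means mean inhibition over replicate wells above about 20%, limit read from the data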;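 further: 0% = compound-free wells with enzyme and 100% = wells lacking proteasome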
Target sequence (Q9Y5K5 whole entry, looked up): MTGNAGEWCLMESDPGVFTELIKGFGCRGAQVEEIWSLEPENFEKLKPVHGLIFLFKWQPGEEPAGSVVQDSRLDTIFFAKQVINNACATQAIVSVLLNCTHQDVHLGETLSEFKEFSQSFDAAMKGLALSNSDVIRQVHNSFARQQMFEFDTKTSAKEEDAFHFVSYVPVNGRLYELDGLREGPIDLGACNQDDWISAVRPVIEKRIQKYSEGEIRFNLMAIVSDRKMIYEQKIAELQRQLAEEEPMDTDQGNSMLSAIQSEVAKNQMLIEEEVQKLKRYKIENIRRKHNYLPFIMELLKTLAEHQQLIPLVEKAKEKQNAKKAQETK
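assay system = human UCH37 enzyme supplied as purified proteasome complex | amount = proteasome at 0.15 nM in the dispensed enzyme solution | schedule = 30 min compound-proteasome preincubation then 25 min substrate reaction, room temperature | measured by = fluorescence, ex 355 nm, em 460 nm | benchmarks = no-proteasome wells (full inhibition) and compound-free wells (no inhibition)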
MEKK2 WT-MEK5 – modulators of MEK5 binding to wildtype MEKK2, primary screen, biochemical, multiplex bead flow cytometry, Alexa488-MEK5 | binding response (% of control), % at 10 µM | Alexa488-MEK5 binding to MEKK2 WT; actives lie on both sides | Mitogen-activated protein kinase kinase kinase 2 (Homo sapiens), Q9Y2U5 | actives 1.1% (n = 290,000); in the data active means binding response below about 67% or above about 130%
UBC13 inh – UBC13 polyubiquitin chain formation inhibitors, primary screen, biochemical, TR-FRET, uHTS. Ubiquitin-conjugating enzyme E2 N (Homo sapiens), P61088. inhibition, % at 20 µM. actives 0.47% (n = 330,000); in the data active means inhibition above about 45%, passing the limit was not always enough
Target sequence (P61088 whole entry, looked up): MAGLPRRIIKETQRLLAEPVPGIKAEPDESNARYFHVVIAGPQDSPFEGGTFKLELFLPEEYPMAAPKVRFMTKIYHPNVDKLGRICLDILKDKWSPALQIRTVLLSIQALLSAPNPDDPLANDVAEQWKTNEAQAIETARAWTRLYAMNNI
MEKK3 PB1 HTS – modulators of MEKK3-MEK5 PB1 binding, primary screen, biochemical, wildtype MEKK3, multiplex bead flow cytometry, Alexa488-MEK5; actives 1.4% (n = 290,000); bead-based flow cytometry, Alexa488-MEK5 binding to MEKK3; actives lie on both sides; 0 = blocked by unlabeled MEK5, 100 = vehicle; binding response (% of control), % at 10 µM; AID 1529, 2009; Mitogen-activated protein kinase kinase kinase 3 (Homo sapiens), Q99759;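 active means binding response more than 3 SD above or below the average of its plate-row segment, actives on both sides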;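 further: Alexa488 bead fluorescence after subtracting the streptavidin-only scavenger bead signal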
Apaf1 inhib – inhibitors of human Apaf-1 apoptosome, primary screen, biochemical, DEVD-Rh110 fluorescence, uHTS. reconstituted apoptosome caspase-3 activity. AID 489030, 2010. actives 0.71% (n = 330,000). inhibition, % at 20 µM. Apoptotic protease-activating factor 1 (Homo sapiens), O14727; active means inhibition of at least 40% at 20 µM;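 further: plate controls were DMSO wells for no effect and DEVD-CHO caspase inhibitor wells for full effect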
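Assay system: Apoptosome proteins | Medium: pH 7.5 Hepes buffer with CHAPS, BSA, DTT | Also added: Cytochrome c and DEVD-Rh110 substrate | Times: 30 min plus 50 min, RT | Detection: Rhodamine 110 fluorescence at Ex 480/Em 540 nm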
MEKK2mut PB1 HTS – MEK5 binding signal on mutant MEKK2 PB1, primary screen, biochemical, multiplex bead flow cytometry, Alexa488-MEK5. Alexa488-MEK5 binding to MEKK2 mutant. percent response, % at 10 µM. actives 0.35% (n = 290,000). AID 1530, 2009; in the data active means percent response above about 24%, passing the limit was not always enough
MEKK2wt confirm – modulators of MEK5 binding to wildtype MEKK2, confirmation, biochemical, single concentration, multiplex bead flow cytometry | shares compounds with MEKK3 PB1 HTS | Alexa488-MEK5 binding to MEKK2 WT; actives lie on both sides | binding response (% of control), % at 10 µM | actives 2.4% (n = 5,900) | AID 1892, 2009; in the data active means binding response below about 16% or above about 210%; inactive means in between
MEKK2mut-MEK5 – mutant MEKK2 PB1-MEK5 binding signal retest – biochemical, single concentration, multiplex bead flow cytometry, confirmation; shares compounds with MEKK3 PB1 HTS; Alexa488-MEK5 binding to MEKK2 mutant; percent response, % at 10 µM; actives 2% (n = 5,900); AID 1893, 2009; in the data active means percent response mostly above about 71%, no sharp cut-off; inactive means mostly below about 38%;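 further: higher means compound restores mutant binding toward wildtype level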
MEKK3-MEK5 inh – MEKK3 wild-type PB1 binding to MEK5, inhibitors, confirmation, biochemical, bead multiplex flow cytometry, single concentration, wildtype; AID 1894, 2009; actives 1.8% (n = 5,900); binding response (% of control), % at 10 µM; Alexa488-MEK5 binding to MEKK3; hits give low values; shares compounds with MEKK3 PB1 HTS;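 active means binding response below 72% of control, or above a set upper limit, though filed actives all read lower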;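 further: 100% = DMSO only wells and 0% = binding blocked by excess unlabeled MEK5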
Active calls of the source: *; . = no result given; [ ] = another dose, or the depositor's remark. Compounds with a hit are over-represented: about 3% of the library has one in this group of screens.

SMILES	UCH37 DUB inh	MEKK2 WT-MEK5	UBC13 inh	MEKK3 PB1 HTS	Apaf1 inhib	MEKK2mut PB1 HTS	MEKK2wt confirm	MEKK2mut-MEK5	MEKK3-MEK5 inh
CCOC(=O)/C(C#N)=C/c1ccc(OCC(=O)Nc2ccc(OC)cc2)c(OC)c1	-4	119	-10	124*	7	4	100	0	99
COc1ccc([N+](=O)[O-])cc1NC1CCCCC1	6	123	-5	128*	16	7	99	-7	99
COC(=O)/C(N=Nc1c(C)n(C)n(-c2ccccc2)c1=O)=C(\C)O	6	108	-18	142*	-5	0	98	-2	106
Cc1cc(O)c(C(C)C)cc1NC(=O)Nc1ccc([N+](=O)[O-])cc1	7	.	.	.	.	.	.	.	.
CCCc1nn(C)c(C(=O)Nc2cccc3ccccc23)c1Cl	1	107	4	131*	20	1	105	0	109
O=C(C(=NNc1ccc([N+](=O)[O-])cc1)Sc1nnnn1-c1ccccc1)c1ccccc1	6	.	.	.	.	.	.	.	.
Cc1cc(SCc2ccccc2)nc(=O)[nH]1	3	2.0*[inhibitor]	-8	2.0*[inhibitor]	4	-17	94	-1	91
Cc1[nH]c2ccccc2c1/C=N/NC(=S)NC(C)C	.	18*	17	98	-10	144*	105	4	96
CCOC(=O)c1c(CN(C)C)n(-c2ccccc2)c2cc(Br)c(OC)cc12	3	112	6	119	6	1	.	.	.
Cc1ccccc1N1CCN(Cc2ccc([N+](=O)[O-])o2)CC1	6	102	-6	105	4	2	.	.	.
O=C(COC(=O)CCCC1=NS(=O)(=O)c2ccccc2N1)Nc1ccc(Br)cc1	2	102	2	101	6	1	.	.	.
CCCCNC(=O)Cn1nc(Cc2ccncc2)c2ccccc2c1=O	3	106	-1	100	7	4	.	.	.
COc1ccc(CSc2nnc(-c3ccncc3)n2N)cc1	4	102	-1	108	5	10	.	.	.
C=CCN1C(=O)/C(=C\C=C2\N(C)c3ccccc3C2(C)C)SC1=S	-3	.	-230	75*[inhibitor]	-2	7	46	-29	75
CCOC(=O)CSc1nc2cc(C)ccc2cc1C#N	2	101	10	103	10	-5	.	.	.
CCc1ccc(NS(=O)(=O)c2cccs2)cc1	1	88	5	114	-14	39*	96	-7	99
Cc1cc2cc(CN(CCN(C)C)C(=S)NCc3ccco3)c(=O)[nH]c2cc1C	-6	160*	10	84	14	8	118	8	103
Cc1ccc(N/C=C/c2onc(C)c2[N+](=O)[O-])cc1	6	33*[inhibitor]	-56	37*[inhibitor]	-18	-13	97	-4	100
O=C(Nc1ccc(S(=O)(=O)Nc2nccs2)cc1)c1cnc(Cl)c(Cl)c1	4	54	-6	46*[inhibitor]	14	-8	104	-2	103
CC1(C)CC(O)C(C(O)c2cccc([N+](=O)[O-])c2)C(C)(C)N1 (centres undefined)	7	111	-4	148*	1	1	99	5	103
Cc1ccc2cc(CN(Cc3nnnn3C3CCCCC3)CC3CCCO3)c(=O)[nH]c2c1 (centres undefined)	-1	-3.0*[inhibitor]	6	1.0*[inhibitor]	2	-20	94	-1	99
Cc1ccnc(NC(c2ccncc2)c2c(C)[nH]c3ccccc23)c1 (centres undefined)	5	132	-2	106	-5	16	.	.	.
O=C(O)C1CC(=O)N(c2ccc(OCc3ccccc3)cc2)C1 (centres undefined)	2	76	0	72*[inhibitor]	3	-3	103	-1	101
COc1cccc(NC(=O)CSc2nnc(-c3ccc(C)cc3)o2)c1	2	84	-1	82*[inhibitor]	0	-6	104	3	102
CCCCc1nc(C(N)=O)c2[nH]c(=O)n(-c3ccc(OCC)cc3)c2n1	0	100	6	101	-157	-1	.	.	.
SMILES	UCH37 DUB inh	MEKK2 WT-MEK5	UBC13 inh	MEKK3 PB1 HTS	Apaf1 inhib	MEKK2mut PB1 HTS	MEKK2wt confirm	MEKK2mut-MEK5	MEKK3-MEK5 inh
O=C(CSc1nc(-c2ccccc2)c(-c2ccccc2)[nH]1)Nc1ccc2c(c1)OCO2	-11	113	11	146*	24	1	95	-3	104
O=C(CSc1nc(=O)n2ccccc2n1)NCc1ccccc1	0	.	-9	.	-1	.	.	.	.
O=C(CN1C(=O)S/C(=C\c2ccc(O)c([N+](=O)[O-])c2)C1=O)Nc1ccc(N2CCOCC2)cc1	11	98	-74	97	0	-4	.	.	.
O=C(C1=C(Nc2ccccc2)c2ccccc2S(=O)(=O)N1)c1ccccc1	.	85	-63	64*[inhibitor]	25	-2	95	-7	103
C/C(=N/NC(=O)c1ccncc1)c1cc2ccc(O)cc2oc1=O	.	156*	-1	103	8	16	88	-9	91
O=C(COC(=O)c1cccnc1Cl)c1ccccc1	7	98	-3	98	8	2	.	.	.
Cc1c(C(=O)Nc2ccc(Cl)cc2)c2ccccn2c1C(=O)c1ccccc1	-28	116	12	126*	8	5	83	-4	87

Source: PubChem BioAssay
